Hits are enriched below; roughly 1.5% of the tested compounds scored in any of these assays.
PPC-1+TRAIL kill = kills PPC-1 cancer cells in the presence of TRAIL | PPC-1 cells + TRAIL, ATPLite viability luminescence | AID 1443 | 0.41% of 220,000 active | cell killing (% activity), % at 4 µM or 5 µM;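 active = cell killing above 50% in the first pass at 4 µM, then a duplicate retest at 5 µM averaging 50% or more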;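 also: plate controls were cells with TRAIL plus DMSO for no effect and medium-only wells lacking cells for full effect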
TRAIL sens C8 = sensitizes caspase-8 expressing cells to TRAIL | 1% of 360,000 active | NB7+C8 cells + TRAIL, ATPlite viability luminescence | inhibition (viability loss, TRAIL sensitization), % at 10 µM;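 active = compounds causing at least 50% loss of cell viability in the single-dose screen, relative to plate controls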
FLuc inhib CS = counter-screen for luciferase assay inhibitors: firefly luciferase inhibition. inhibition, % at 10 µM. ATPLite firefly luciferase biochemical luminescence, 10 min. P08659. 1.5% of 200,000 active;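 active = inhibition above about 50% when tested at 10 µM, limit read from the data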
Target sequence (P08659 whole entry, looked up): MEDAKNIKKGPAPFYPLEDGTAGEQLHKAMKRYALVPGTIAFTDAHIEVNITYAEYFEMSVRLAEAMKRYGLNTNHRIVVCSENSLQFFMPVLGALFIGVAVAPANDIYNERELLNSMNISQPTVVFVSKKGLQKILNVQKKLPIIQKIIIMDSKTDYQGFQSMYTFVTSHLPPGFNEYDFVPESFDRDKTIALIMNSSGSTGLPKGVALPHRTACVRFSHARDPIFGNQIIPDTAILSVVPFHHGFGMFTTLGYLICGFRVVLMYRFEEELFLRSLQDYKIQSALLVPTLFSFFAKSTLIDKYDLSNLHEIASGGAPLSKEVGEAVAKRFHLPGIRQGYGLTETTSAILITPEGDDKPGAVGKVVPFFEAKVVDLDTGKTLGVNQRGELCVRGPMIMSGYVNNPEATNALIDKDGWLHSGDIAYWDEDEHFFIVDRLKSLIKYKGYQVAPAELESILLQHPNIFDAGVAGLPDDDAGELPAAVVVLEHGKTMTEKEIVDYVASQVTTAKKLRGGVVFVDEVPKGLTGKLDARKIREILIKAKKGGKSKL
FLuc act counter = affects firefly luciferase, flagging false hits in luciferase stimulation screens | P08659 | ATPlite luciferase biochemical, luminescence, 10 min; 0 = ATP-free wells, 1 = DMSO control | activation factor at 10 µM | 200,000 tested, under 10 active;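 active = luciferase activation factor, scaled between plate controls, of at least 2 with compound at 10 µM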
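Assay system: Luciferase/luciferin detection reagent, cell-free biochemical luciferase assay / Read-out: luciferase activation / Benchmarks: No-ATP low control, compound-free enzyme-plus-ATP high control / Medium: PBS buffer for ATP / Detection: luminescence measurement of luciferase light output / Schedule: 10 min at ambient temperature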
PPC-1 tox = PPC-1 cell cytotoxicity | shares compounds with PPC-1+TRAIL kill | AID 1447 | cytotoxicity, % at 5 µM | 50% of 1,200 active | PPC-1 viability, ATPlite luminescence, overnight;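 active = reconfirmed compounds whose average cytotoxicity reaches 50% or more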;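 also: 0% = DMSO-treated cells and 100% = wells holding medium but no cells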
* marks the source's active call; other numbers are inactive results; nt = no result given.

SMILES	PPC-1+TRAIL kill	TRAIL sens C8	FLuc inhib CS	FLuc act counter	PPC-1 tox
Cc1ccc(N2C(=O)Nc3ccccc3C2(O)C(=O)N2CCN(c3ccccn3)CC2)cc1C (configuration not stated)	11	18	10	0.9	5
Cc1ccc(C)c(NC(=S)N2CCC(NC(=O)C3CCCCC3)CC2)c1	nt	-1	nt	nt	nt
COc1ccc(S(=O)(=O)Nc2ccc(C)c(S(=O)(=O)N3CCOCC3)c2)cc1[N+](=O)[O-]	nt	-2	nt	nt	nt
CCOC(=O)c1cnc2cc(-c3ccc(C)cc3)nn2c1C	nt	-15	nt	nt	nt
N/C(=N\OC(=O)c1ccco1)c1cccc([N+](=O)[O-])c1	9	-1	39	0.6	nt
CCOc1ccc(NC(=O)C/C(C)=N/NC(=O)c2cnccn2)cc1	nt	-15	nt	nt	nt
COc1ccc(-c2cc3ncc(-c4ccccc4)c(N)n3n2)cc1	41	62*	79*	0.2	52*
COc1cccc(-c2cc(C(=O)NCCCn3ccnc3)no2)c1	-2	7	-3	1	nt
Cc1ccc(NC(=O)c2ccc(OCC3CCCO3)cc2)nc1 (configuration not stated)	nt	21	nt	nt	nt
O=C(/C=C/c1ccc(Cl)c(Cl)c1)NC1=NCCS1	-10	-1	3	1	nt
CC(C)Cn1c(SCC(=O)NCc2ccc(Cl)cc2)nnc1-c1cccc(S(=O)(=O)N2CCOCC2)c1	0	-1	-4	1	1
COC(=O)c1nc2n(n1)C(c1ccc(OC)c(OC)c1OC)C1=C(CCCC1=O)N2 (configuration not stated)	15	4	-5	1.1	12
Cc1ccc(NC(=O)c2cc(S(=O)(=O)N3CCOCC3)cn2C)cc1F	nt	11	nt	nt	nt
Cc1cc(N/N=C/c2cccc(Br)c2)nc2ccccc12	11	8	35	0.7	nt
Clc1ccccc1/C=C/c1nc(-c2ccccn2)no1	71*	69*	nt	nt	67*
O=C(CCNc1ccc(F)cc1)c1ccco1	9	19	10	0.9	2
CCOC(=O)c1nn(-c2ccc(C)cc2)cc1C(=O)c1ccccc1	39	53*	64*	0.4	45
Cc1ccc(S(=O)(=O)NCC(=O)NC2CCCCCC2)cc1	8	-32	-6	1.1	-3
O=C(O)/C=C/C(=O)Nc1ccc(N2CCOCC2)nc1N1CCOCC1	-21	8	nt	nt	nt
COc1ccc(/C=N/Nc2nc3ccccc3s2)cc1O	40	44	83*	0.2	40
CN(C)C(=O)c1ccc(NC(=O)COc2ccc([N+](=O)[O-])cc2)cc1	-2	-2	-4	1	nt
Cc1ccc([C@@H]2CC=C(C(=O)O)[C@H](c3ccccc3F)N2S(=O)(=O)c2ccccc2C)cc1	nt	12	nt	nt	nt
CC1(C)CCCC(C)(C)N1CC(O)COCCOc1ccc(Br)cc1 (configuration not stated)	45	-1	4	1	nt
COc1ccc(NC(=O)CCN2C(=O)c3ccccc3C2=O)c(OC)c1	nt	-18	nt	nt	nt
COc1ccc(-c2ccc(SCC(=O)Nc3nnc(C)s3)nn2)cc1	50*	55*	64*	0.4	50*
SMILES	PPC-1+TRAIL kill	TRAIL sens C8	FLuc inhib CS	FLuc act counter	PPC-1 tox
CCOc1ccc(-c2cc(C(=O)N3CCN(c4ccccn4)CC3)c3ccccc3n2)cc1	81*	89*	90*	0.1	82*
COc1ccc(-c2cc(C(=O)N3CCN(c4ccccn4)CC3)c3ccccc3n2)cc1	51*	58*	80*	0.2	53*
O=c1c(Cl)c(N2CCCCC2)cnn1-c1nc2ccccc2[nH]1	92*	87*	97*	0	92*
O=c1oc2ccc(Br)cc2cc1-c1nc2ccccc2o1	0	-5	-3	1	nt
O=C(/C=C/c1ccc(Br)cc1)NC(=O)c1ccccc1O	62*	63*	91*	0.1	62*
Cc1ccc(-c2c(C)sc(=NC(=O)c3ccco3)n2C)cc1	39	65*	86*	0.1	36
COc1cc(C(=O)OCC(=O)Nc2cc(S(=O)(=O)N3CCOCC3)ccc2C)ccc1OCC(C)C	nt	6	nt	nt	nt
Cc1n[nH]c(=O)nc1N1CCN(c2ccccc2)CC1	6	1	-8	1.1	6
c1ccc(-c2cc(-c3cc(-c4ccccc4)on3)no2)cc1	nt	14	nt	nt	nt
Cc1cc(C(=O)Nc2ccc(Cl)cc2)c(C)n1Cc1cccs1	46	43	nt	nt	nt
CCN1CCN(CCC(=O)Nc2ccc(F)c(F)c2)CC1	nt	0	nt	nt	nt
Cc1ccc(C(=O)Nc2cnc3ccccc3c2)cc1	70*	78*	89*	0.1	67*
COc1ccc(Cl)cc1Nc1cc(C)nc2ncnn12	nt	-8	nt	nt	nt
COc1cc(OC)cc(C(=O)O/N=C(\N)c2ccccn2)c1	10	31	nt	nt	nt

Assay outcomes (PubChem BioAssay)
